A selection: hits, their analogues and other compounds. The true share with any hit is near 2.3%.
STAT1 inh – reduces IFN-gamma driven STAT1 reporter signal. inhibition, % at 5.5 µM. 0.35% of 200,000 active. NIH 3T3 STAT1-luciferase reporter, luminescence;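 active = inhibition above a set limit, the mean inhibition across all tested compounds plus 3 SD, cut at about 34% in these data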;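 note: 0% = IFN-gamma with DMSO and 100% = IFN-gamma with 300 µM nifuroxazide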
STAT3 inh – inhibitors of IL-6 induced STAT3 signaling; inhibition, % at 5.5 µM; 0.89% of 190,000 active; U3A cells, IL-6 STAT3-luciferase reporter, luminescence; host cell line lacks STAT1;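 active = inhibition above the mean inhibition across all screened compounds plus 3 SD, cut at about 44% in these data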;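 note: 0% = DMSO only wells and 100% = 100 µM nifuroxazide control wells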
PPC-1+TRAIL kill – PPC-1 cancer cell killing with TRAIL present; cell killing (% activity), % at 4 µM or 5 µM; 0.41% of 220,000 active; PPC-1 cells + TRAIL, ATPLite viability luminescence;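 active = cell killing above 50% in the first pass at 4 µM, then a duplicate retest at 5 µM averaging 50% or more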;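 note: plate controls were cells with TRAIL plus DMSO for no effect and medium-only wells lacking cells for full effect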
STAT3 activator – STAT3 signaling activation. U3A cells, IL-6 STAT3-luciferase reporter, luminescence; 100% = signal with IL-6 EC80 alone. activation (% of control), % at 5.6 µM. 0.91% of 190,000 active. AID 871;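 active = activation above the screen-wide mean of compound activation plus 3 SD, cut at about 130% in these data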;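 note: 0% = background luminescence of wells with medium and substrate only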
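Material: human STAT1-deficient U3A cells with stable STAT3-luciferase reporter / Probe or stimulus: IL-6 stimulus at 33 ng/mL final / Schedule: 1 h compound pre-exposure, 6 h IL-6 stimulation, 37 °C / Technique: luminescence / Read-out basis: percent of IL-6-only median luminescence / Control set: IL-6-only high control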
TRAIL sens C8 – sensitizes caspase-8 expressing cells to TRAIL; NB7+C8 cells + TRAIL, ATPlite viability luminescence; inhibition (viability loss, TRAIL sensitization), % at 10 µM; 1% of 360,000 active; AID 624354;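 active = compounds causing at least 50% loss of cell viability in the single-dose screen, relative to plate controls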
HSP90 inh – HSP90 refolding inhibition in rabbit reticulocyte lysate | luciferase refolding luminescence, 3 h | inhibition, % at 5.6 µM | 0.91% of 290,000 active | AID 1789;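 active = inhibition above the screen-wide mean plus 3 SD, computed separately per campaign, cut at about 16% in these data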;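 note: 0% = DMSO wells and 100% = 60 µM geldanamycin wells; inhibitors lower the luminescence because luciferase stays unfolded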
Active calls of the source: *; . = no result given.

SMILES	STAT1 inh	STAT3 inh	PPC-1+TRAIL kill	STAT3 activator	TRAIL sens C8	HSP90 inh
CCc1ccc(-c2cc(C(=O)NCc3ccccn3)c3ccccc3n2)cc1	-9	-17	26	117	60*	-3
CCN(CC(=O)NC(C)C)C(=O)C(CCSC)NC(=O)c1cccc(C)c1 (stereo not given)	-4	-4	4	101	3	3
COc1ccc(/C=C/c2nc3ccccc3n2Cc2ccccc2OC)cc1	-60	-11	35	110	78*	3
Cn1c(=O)c2c(SCC(=O)Nc3ccccc3F)nc(C3CC3)nc2n(C)c1=O	.	.	.	.	50*	1
O=C(NC1=NCCS1)c1ccc(OCC2CCCO2)cc1 (stereo not given)	-21	24	26	83	46	9
CCCCN(C)C(=S)Nc1ccc2nc(N3CCN(CC)CC3)cc(C)c2c1	-4	-3	21	102	-1	9
C[C@H](NC(=O)c1ncn2c1c(=O)[nH]c1ccc(Br)cc12)c1ccccc1	.	.	.	.	91*	.
CC(C)Oc1ccc(CNC(=O)c2ccc3c(c2)N(C)CCS3)cc1	.	.	.	.	1	-1
CCOC(=O)c1ccc(NC(=O)COc2ccc(-n3cnnn3)cc2)cc1	-1	13	10	93	-5	-1
CCc1ccccc1C1C(=O)c2ccccc2C1=O	.	.	.	.	48*	.
COC(=O)c1ccc(NC(=O)CN2CCN(c3cccc(Cl)c3)CC2)cc1	9	1	20	103	4	4
O=C1/C(=C\c2ccncc2)CCc2ccccc21	.	.	.	.	20	.
CCOc1ccc(CCNC(=O)Cn2ncn3nc(-c4ccc(OC)cc4)cc3c2=O)cc1	.	.	.	.	14	-1
CCn1c(N2CCN(C(=S)NCC(C)C)CC2)nc2ccccc21	6	35	4	78	2	-1
Brc1cccc(-c2n[nH]c(-c3ccccc3)n2)c1	-42	-55	0	152*	-1	0
c1ccc2c(-c3csc(-c4ccncc4)n3)c[nH]c2c1	-54	-49	.	144*	22	4
Cc1ccnc(SCc2nc3ccccc3s2)n1	-33	-32	14	136*	5	-1
N#C/C(=C(/O)c1ccc([N+](=O)[O-])s1)c1nc2ccccc2[nH]1	.	.	26	.	44*	4
Cc1cc(C(F)(F)F)n2nc(C(=O)O)c(Cl)c2n1	6	12	9	94	3	6
CCCc1ccc(-c2cc(C(=O)NC3=NCCS3)c3ccccc3n2)cc1	-15	-7	54*	102	72*	-2
COc1cccc(/C=N/Nc2nnc(C)n2N)c1O	.	.	.	.	10	3
CCc1n[n+](CC(=O)c2ccccc2)c(N)s1	59*	65*	65*	51	59*	52*
c1ccc(CNc2nc3ccccc3n3cnnc23)nc1	-14	11	13	98	-10	-4
Cc1c(NC2=C(Cl)C(=O)N(c3ccccc3Cl)C2=O)c(=O)n(-c2ccccc2)n1C	-1	-9	18	111	4	5
COc1cc(NC(=S)NC2CC(C)(C)NC(C)(C)C2)c(OC)cc1Cl	2	12	14	95	-6	1
SMILES	STAT1 inh	STAT3 inh	PPC-1+TRAIL kill	STAT3 activator	TRAIL sens C8	HSP90 inh
Cc1ccc(-c2nnnn2CS(=O)(=O)c2ccccc2)cc1	-13	-3	8	105	-7	0
O=C(/C=C/C(Cl)(Cl)Cl)Nc1ccc(Cl)cc1	.	.	.	.	93*	.
Cc1ccc(-c2cc(C(=O)N3CCCCC3)c3ccccc3n2)cc1C	.	.	.	.	38	-2
COc1ccccc1C(=O)NNC(=O)c1nn(Cc2ccccc2)c(=O)c2ccccc12	9	-38	1	135*	16	-2
Cc1ccc(CONC(=O)c2ccccc2)cc1	.	.	12	.	10	15
Nc1nc(N)c2cc(Sc3ccc(Cl)cc3)ccc2n1	.	.	.	.	73*	.
COc1ccc2[nH]cc(C(=O)CCl)c2c1	.	.	22	.	75*	1
CC1CN(C(=O)CCC(=O)NCc2ccccc2)c2cc(Cl)ccc2O1 (stereo not given)	.	.	.	.	-3	67*
Fc1ccc(-n2nnc(-c3cccnc3Cl)n2)cc1	-45	.	35	.	42	10
Cc1cccn2c1nc(=S)n2C(=O)c1ccco1	-120	-10	28	112	41	-4
COC(=O)c1c(NC(=O)CN2CCN(c3ccccc3Cl)CC2)sc(C)c1C	3	-8	12	110	1	-6
O=C1C(=Cc2ccc(F)cc2)CCc2ccccc21	.	.	.	.	80*	.
CC1CCC2(CC1)NC(=O)N(NC(=O)CCl)C2=O (stereo not given)	-6	5	16	98	6	-2
